Converted amounts (≈) assume the structure as drawn.
Tests used:
Format in all cases: functional
Streptococcus pyogenes = assay: Antibacterial activity against Streptococcus pyogenes
In short: (§1)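 Broth microdilution MIC per CLSI guidelines in Mueller-Hinton broth: serial 2-fold dilutions, inoculum 5 × 10⁵ CFU/mL in equal volume, 35 °C for 16-20 h. MIC = lowest concentration with no visible turbidity. Recent clinical isolates (43 total, Gram-positive and Gram-negative); values given as MIC ranges, MIC₅₀ and MIC₉₀ per species.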

Staphylococcus aureus [1] = assay: Antibacterial activity against methicillin-susceptible Staphylococcus aureus; in short: as §1
Streptococcus pneumoniae = assay: Antibacterial activity against Streptococcus pneumoniae; in short: as §1
[2] = system: Staphylococcus epidermidis; assay: Antibacterial activity against Staphylococcus epidermidis; in short: as §1
Haemophilus influenzae = assay: Antibacterial activity against Haemophilus influenzae; in short: as §1
Enterococcus = assay: Antibacterial activity against Enterococcus spp; in short: as §1
Staphylococcus aureus [3] = assay: Antibacterial activity against methicillin-resistant Staphylococcus aureus
In short: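 Clinical isolates (3 MRSA in a 43-strain panel). Broth microdilution per CLSI, serial 2-fold dilutions in Mueller-Hinton broth, inoculum 5 × 10⁵ CFU/mL, 35 °C for 16-20 h. MIC = lowest concentration with no visible turbidity; reported as MIC range, MIC₅₀ and MIC₉₀ across isolates.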

SMILES	MIC50 (Streptococcus pyogenes) [µg/mL]	MIC90 (Streptococcus pyogenes) [µg/mL]	MIC50 (Staphylococcus aureus [1]) [µg/mL]	MIC90 (Staphylococcus aureus [1]) [µg/mL]	MIC50 (Streptococcus pneumoniae) [µg/mL]	MIC90 (Streptococcus pneumoniae) [µg/mL]	MIC50 [2] [µg/mL]	MIC90 [2] [µg/mL]	MIC50 (Haemophilus influenzae) [µg/mL]	MIC90 (Haemophilus influenzae) [µg/mL]	MIC50 (Enterococcus) [µg/mL]	MIC90 (Enterococcus) [µg/mL]	MIC50 (Staphylococcus aureus [3]) [µg/mL]	MIC90 (Staphylococcus aureus [3]) [µg/mL]
CCOC(=O)/C=C1\NC(=O)[C@@H]1[C@@H](C)OC(=O)c1cc(OC)c(OC)c(OC)c1	128 (≈ 325 µM)	> 128	> 128	> 128	128 (≈ 325 µM)	128 (≈ 325 µM)	128 (≈ 325 µM)	> 128	128 (≈ 325 µM)	> 128	> 128	> 128	–	–
CCOC(=O)/C=C1\NC(=O)[C@@H]1[C@@H](C)OC(=O)c1ccc(O)cc1	128 (≈ 401 µM)	> 128	> 128	> 128	128 (≈ 401 µM)	128 (≈ 401 µM)	8 (≈ 25.1 µM)	> 128	–	–	> 128	> 128	–	–
COc1cc(C(=O)O[C@H](C)[C@H]2C(=O)N/C2=C\C(=O)O)cc(OC)c1OC	> 128	> 128	> 128	> 128	128 (≈ 350 µM)	128 (≈ 350 µM)	> 128	> 128	128 (≈ 350 µM)	128 (≈ 350 µM)	> 128	> 128	–	–
C[C@@H](O[Si](C)(C)C(C)(C)C)[C@H]1C(=O)N/C1=C\C(=O)OCc1ccccc1	128 (≈ 341 µM)	> 128	> 128	> 128	128 (≈ 341 µM)	128 (≈ 341 µM)	> 128	> 128	128 (≈ 341 µM)	> 128	> 128	> 128	–	–
COc1cc(C(=O)O[C@H](C)[C@H]2C(=O)N/C2=C\C(=O)O)cc(OC)c1O	> 128	> 128	> 128	> 128	128 (≈ 364 µM)	128 (≈ 364 µM)	> 128	> 128	128 (≈ 364 µM)	128 (≈ 364 µM)	> 128	> 128	–	–
C[C@@H](O[Si](C)(C)C(C)(C)C)[C@H]1C(=O)N/C1=C\C(=O)OCc1cc(O)cc(O)c1	32 (≈ 78.5 µM)	32 (≈ 78.5 µM)	64 (≈ 157 µM)	64 (≈ 157 µM)	32 (≈ 78.5 µM)	32 (≈ 78.5 µM)	128 (≈ 314 µM)	> 128	–	–	128 (≈ 314 µM)	128 (≈ 314 µM)	64 (≈ 157 µM)	128 (≈ 314 µM)
C[C@@H](O[Si](C)(C)C(C)(C)C)[C@H]1C(=O)N/C1=C\C(=O)OCc1cc(C(F)(F)F)cc(C(F)(F)F)c1	128 (≈ 250 µM)	> 128	> 128	> 128	128 (≈ 250 µM)	> 128	> 128	> 128	> 128	> 128	> 128	> 128	–	–
CCOC(=O)C[C@H]1NC(=O)[C@@H]1[C@@H](C)O[Si](C)(C)C(C)(C)C	> 128	> 128	> 128	> 128	> 128	> 128	> 128	> 128	128 (≈ 406 µM)	> 128	> 128	> 128	–	–
CCOC(=O)/C=C1\NC(=O)[C@@H]1[C@@H](C)OC(=O)c1cc(OCc2ccccc2)c(O)c(OCc2ccccc2)c1	> 128	> 128	> 128	> 128	> 128	> 128	> 128	> 128	128 (≈ 241 µM)	128 (≈ 241 µM)	> 128	> 128	–	–
C[C@@H](O[Si](C)(C)C(C)(C)C)[C@H]1C(=O)N/C1=C\C(=O)N[C@@H](Cc1ccc(O)cc1)C(=O)OC(C)(C)C	> 128	> 128	> 128	> 128	> 128	> 128	> 128	> 128	> 128	> 128	> 128	> 128	–	–
CCOC(=O)/C=C1\NC(=O)[C@@H]1[C@@H](C)OC(=O)c1cc(O)c(O)c(O)c1	> 128	> 128	128 (≈ 364 µM)	128 (≈ 364 µM)	128 (≈ 364 µM)	> 128	16 (≈ 45.5 µM)	64 (≈ 182 µM)	128 (≈ 364 µM)	128 (≈ 364 µM)	> 128	> 128	128 (≈ 364 µM)	128 (≈ 364 µM)
C[C@@H](O)[C@H]1C(=O)N/C1=C\C(=O)O	128 (≈ 748 µM)	128 (≈ 748 µM)	> 128	> 128	128 (≈ 748 µM)	128 (≈ 748 µM)	> 128	> 128	> 128	> 128	> 128	> 128	–	–
CCOC(=O)/C=C1\NC(=O)[C@@H]1[C@@H](C)OC(=O)c1ccccc1	> 128	> 128	> 128	> 128	> 128	> 128	> 128	> 128	> 128	> 128	> 128	> 128	–	–
C[C@@H](O[Si](C)(C)C(C)(C)C)[C@H]1C(=O)N/C1=C\C(=O)O	128 (≈ 448 µM)	> 128	> 128	> 128	128 (≈ 448 µM)	128 (≈ 448 µM)	> 128	> 128	> 128	> 128	128 (≈ 448 µM)	128 (≈ 448 µM)	–	–
C[C@@H](O[Si](C)(C)C(C)(C)C)[C@H]1C(=O)N/C1=C\C(=O)Oc1cc(O)cc(O)c1	16 (≈ 40.7 µM)	16 (≈ 40.7 µM)	32 (≈ 81.3 µM)	32 (≈ 81.3 µM)	16 (≈ 40.7 µM)	16 (≈ 40.7 µM)	32 (≈ 81.3 µM)	64 (≈ 163 µM)	–	–	64 (≈ 163 µM)	64 (≈ 163 µM)	32 (≈ 81.3 µM)	64 (≈ 163 µM)
CCOC(=O)/C=C1\NC(=O)[C@@H]1[C@@H](C)O[Si](C)(C)C(C)(C)C	128 (≈ 408 µM)	128 (≈ 408 µM)	> 128	> 128	128 (≈ 408 µM)	128 (≈ 408 µM)	> 128	> 128	128 (≈ 408 µM)	128 (≈ 408 µM)	> 128	> 128	–	–
CCOC(=O)/C=C1\NC(=O)[C@@H]1[C@@H](C)OC(=O)c1cc(OCc2ccccc2)c(OCc2ccccc2)c(OCc2ccccc2)c1	> 128	> 128	> 128	> 128	> 128	> 128	> 128	> 128	> 128	> 128	> 128	> 128	–	–
